# System: HeLa
# Test: Antiproliferative activity against human HeLa cells assessed as inhibition of cell growth incubated for 24 hrs by MTT assay
# Format: functional, cell-based
# How it was run: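 Cells kept in DMEM with 10% FBS and 1% antibiotic-antimycotic at 37 °C and 5% CO2. Seeded at 8 × 10^3 cells per 100 μL and left 24 h, then exposed 24 h to 5, 10, 20, 50 or 100 μM. MTT at 0.5 mg/mL in HBSS was added for 2–4 h at 37 °C in the dark. Formazan was dissolved in DMSO, A570 was read, and IC50 was derived.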
smiles,measurement,value
C[C@@H](C[C@@H](O)[C@H](O)C(C)(C)O)[C@@H]1CC[C@]2(C)C3=CC[C@H]4C(C)(C)C(=O)CC[C@]4(C)[C@H]3CC[C@@]12C,IC50,> 100 µM

# — ChEMBL document CHEMBL6083205, “A comprehensive apoptotic assessment of niloticin in cervical cancer cells: a tirucallane-type triterpenoid from Aphanamixis polystachya (Wall.) Parker” (RSC Med Chem, 2024)
